OX1R antag-1: OX1R (human) antagonism; AID 485270; OX1R-expressing cells, FRET antagonist read-out; hit rate 1.8% among 330,000; inhibition, % at 6.6 µM; in the data active means inhibition mostly above about 38%, no sharp cut-off; inactive means mostly below about 40%;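 further: 0% = agonist challenge alone and 100% = reference antagonist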
Target sequence (O43613 whole entry, looked up): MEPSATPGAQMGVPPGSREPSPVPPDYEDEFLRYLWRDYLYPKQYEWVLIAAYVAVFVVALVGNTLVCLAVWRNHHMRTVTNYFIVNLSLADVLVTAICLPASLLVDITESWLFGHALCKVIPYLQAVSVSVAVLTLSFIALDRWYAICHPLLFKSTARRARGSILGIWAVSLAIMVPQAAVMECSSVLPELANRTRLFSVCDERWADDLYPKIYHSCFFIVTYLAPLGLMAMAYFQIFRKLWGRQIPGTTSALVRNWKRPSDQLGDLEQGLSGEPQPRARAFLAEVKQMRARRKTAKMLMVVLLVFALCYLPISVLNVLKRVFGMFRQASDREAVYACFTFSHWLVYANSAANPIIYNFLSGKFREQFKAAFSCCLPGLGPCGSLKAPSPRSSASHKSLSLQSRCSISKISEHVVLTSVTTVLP
MPTP block: permeability transition pore inhibition. hit rate 1.4% among 360,000. AID 602449. isolated mouse mitochondria, Ca2+ swelling absorbance, 30 min. inhibition, % at 10 µM;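 active means inhibition of 50% or more, scaled per plate between neutral and stimulator controls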;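 further: 0% = DMSO wells given calcium and 100% = 1 mM EGTA wells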
CHO parental Ca: signal in parental CHO cells, OX1R antagonist counter-screen. hit rate 0.63% among 330,000. parental CHO-K1, ATP-induced calcium, Fluo-8 fluorescence. inhibition, % at 5.6 µM;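 active means inhibition above that plate's mean sample inhibition plus 3 SD, cut at about 26% in these data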;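 further: 0% = ATP-challenged DMSO wells and 100% = DMSO wells without ATP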
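Measured by: calcium-sensitive Fluo-8 fluorescence / Test system: CHO parental line / Controls: ATP-challenged DMSO wells low, unchallenged DMSO wells high / Measure: % inhibition / Compound: single nominal dose of 5.6 µM per compound / Replicates: single well per compound, no replicates / Reagent: ATP as calcium-mobilizing challenge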
GPR7 antag: antagonists of human GPR7 (neuropeptides B/W receptor 1) | P48145 | GPR7-expressing cells, fluorescence antagonist assay | inhibition, % at 4.4 µM | hit rate 1.1% among 290,000 | AID 1861; in the data active means inhibition above about 16%, passing the limit was not always enough;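 further: cells stimulated with the agonist NPW; 0% = agonist with vehicle and 100% = vehicle without agonist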
OX1R antag-2: human HCRTR1 antagonism; O43613; CHO/OX1R cells, Fluo-8 calcium fluorescence, orexin A; inhibition, % at 5 µM; hit rate 0.43% among 330,000; AID 434989;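 active means inhibition above its plate's threshold, mean inhibition of all tested compounds on the plate plus 3 SD, cut at about 37% in these data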;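 further: 0% = orexin A challenge wells and 100% = SB-334867-A antagonist wells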
MPTP counter: Rhodamine 123 counter-screen of mitochondrial pore hits. shares compounds with MPTP block. isolated mitochondria, membrane potential, Rhodamine 123 fluorescence. inhibition, % at 10 µM. hit rate 78% among 5,000. AID 624504; in the data active means inhibition above about 22%;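 further: 0% = DMSO vehicle and 100% = positive control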
Numbers without * were called inactive; / = no result given. Compounds with a hit are over-represented: about 3.8% of the library has one in this group of screens.

SMILES	OX1R antag-1	MPTP block	CHO parental Ca	GPR7 antag	OX1R antag-2	MPTP counter
Cc1onc(-c2ccccc2Cl)c1C(=O)NNC(=O)c1ccccc1F	-0.2	0.4	4.6	4.9	-8.3	/
O=C(Nc1ccc(Cl)cc1)Nc1ccccc1NS(=O)(=O)c1cccs1	60.4*	82.5*	-7.4	-12.7	-25.5	83.4*
Cn1nc(C(F)(F)F)c2cc(C(=O)Nc3ccc(F)c(Cl)c3)sc21	23.6	88.7*	-18.2	-0.6	-8.0	76.2*
C[C@H]1c2cccc(O)c2C(O)=C2C(=O)C3(O)C(O)=C(C(N)=O)C(=O)[C@@H](N(C)C)[C@@H]3[C@@H](O)[C@@H]21 (some centres not stated)	6.6	85.0*	-3.6	/	-2.9	-0.4
Cc1ccc(NC(=O)Cn2c(/C=C/c3ccccc3)nc3ccccc32)cc1C	16.9	63.1*	-18.9	0.1	-22.4	60.2*
Cc1cc(C)c(S(=O)(=O)NCCc2cc3ccc(C)c(C)c3[nH]c2=O)c(C)c1	5.8	-1.4	-17.9	-16.3	-0.7	/
CNC(=O)C1CC(=O)N(CCc2ccc(C)cc2)C1 (configuration not stated)	-8.1	0.3	-10.3	3.0	-3.0	/
Cc1ccc(S(=O)(=O)N(C)CC(=O)NCCCc2ccccc2)cc1	-0.8	2.0	-5.1	-7.0	-17.9	/
CCn1nc(C)c(CNC(=O)c2cc(COc3ccc(F)cc3Cl)on2)c1C	29.9	52.6*	15.3	0.6	-13.5	36.3*
Cc1nc(Cl)c(C(=O)NC(=O)Nc2cccc(C(F)(F)F)c2)c(C)c1[N+](=O)[O-]	40.6	97.3*	18.6	-12.6	7.3	89.5*
O=C(NC(=S)Nc1ccccc1Cl)c1cncc(Br)c1	4.6	-1.9	-16.4	-13.0	-27.4	/
FC(F)(F)c1cccc(CNC(=S)Nc2ccccc2)c1	19.1	82.1*	-4.5	-16.9	0.1	94.8*
CCN1CCc2c(C#N)c(N3CCOCC3)nc(NCc3ccccc3)c2C1	/	-0.9	/	-12.4	/	/
CCOc1ccccc1NC(=O)C1CCCN(S(=O)(=O)c2cccc3nsnc23)C1 (configuration not stated)	55.3	-2.7	-20.9	9.0	-6.9	/
O=C(NCc1nc(-c2ccc(C(F)(F)F)cc2)no1)Nc1ccc(OC(F)(F)F)cc1	14.8	77.7*	13.7	-2.5	22.4	74.2*
COCCn1c(-c2cccc([N+](=O)[O-])c2)nc2c1c(=O)[nH]c(=O)n2Cc1ccccc1	10.8	2.9	-18.2	-3.4	-38.0	/
NC(=S)N/N=C/c1coc2ccc(Cl)cc2c1=O	12.1	-0.9	-1.3	-10.5	-7.5	/
Cn1cccc1CC(=O)N/N=C/c1cccc2ccccc12	16.1	0.0	-3.5	1.8	-14.7	/
Cc1nc2c(OCc3ccc(C(F)(F)F)cc3)cccn2c1N(C)CC1CC1	/	81.0*	/	/	/	106.6*
CCn1cc(/C=C(\NC(=O)c2ccccc2)C(=O)NCCCN2CCOCC2)c2ccccc21	15.9	-1.3	-21.7	-7.7	-29.1	/
COc1ccc(C(C(=O)OCCN(C)C)c2ccccc2)cc1 (configuration not stated)	18.0	1.0	-13.4	-7.3	-19.9	/
CCOC(=O)c1cc(-c2ccc(Cl)cc2)nc2c1c(C)nn2CCC#N	28.7	-2.6	-8.3	2.7	-27.0	/
O=C(Nc1ccncc1)c1ccc2c(c1)C(=O)N(C1CCCCC1)C2=O	44.9	91.3*	51.4*	0.9	43.1	96.6*
CCOc1cc(C(=O)N2CCC3(CC2)NCCc2[nH]cnc23)cc(OCC)c1OCC	-3.0	-0.5	-1.7	-5.4	15.7	/
N#CCN1CCC(c2cc(-c3ccco3)n[nH]2)CC1	21.2	/	-15.6	-6.6	-13.2	/
SMILES	OX1R antag-1	MPTP block	CHO parental Ca	GPR7 antag	OX1R antag-2	MPTP counter
Cc1cccc(Nc2c3c(nc4ccccc24)CCC3)c1	38.1	77.6*	-3.9	-11.3	-5.0	74.5*
CCOC(=O)C1CCN(C(=O)C2CCN(S(=O)(=O)N3CCC4(CC3)OCCO4)CC2)CC1	-1.5	-2.1	-8.5	-3.8	-12.2	/
CCOC(=O)c1c(N2C(=O)Nc3cc(Cl)c(Cl)cc3N2O)sc2c1CCCCC2	34.9	91.1*	4.9	-6.5	17.1	70.2*
COCc1cc(C)nc(OCC(=O)N/N=C/c2ccc(O)cc2)c1C#N	5.1	0.7	-4.3	-4.7	1.7	/
O=[N+]([O-])c1ccc(NN=Cc2cccc([N+](=O)[O-])c2)cc1	/	92.1*	/	/	/	65.3*
COc1ccc(COn2nnc3ccc(S(=O)(=O)N4CCOCC4)cc32)cc1F	20.8	-0.9	-20.4	/	-17.3	/
CCCCCCCCCS(=O)(=O)N/N=C/c1cccc([N+](=O)[O-])c1	0.9	64.5*	-12.2	-9.2	-16.0	60.7*
S=C(NCc1ccc(Cl)cc1)Nc1ccc(Cl)cc1Cl	33.6	100.0*	10.3	1.3	6.4	87.2*
O=C(CCCc1ccccc1)Nc1ccc(Br)cc1F	21.5	5.1	-4.7	-7.9	7.5	/
Cc1ccc(S(=O)(=O)c2ccc(Cl)cc2)cc1S(=O)(=O)NC(C)C(=O)O (configuration not stated)	3.9	-1.0	-5.4	-6.4	4.2	/
CCOc1ccc(N2CC(C(=O)NC3=NCCS3)CC2=O)cc1 (configuration not stated)	23.4	-4.2	-8.1	-0.4	-12.8	/
CC(=O)C1CCC2C3CC=C4CC(SC(=N)N)CCC4(C)C3CCC12C (configuration not stated)	/	79.9*	/	/	/	23.8*
CCCCCC/C(C)=C1/SC(=S)NC1=O	45.0*	83.1*	-5.6	-6.7	13.6	75.2*
Brc1ccc2[nH]c3c(NCc4ccccn4)ncnc3c2c1	18.4	57.4*	-10.0	-11.6	-16.7	71.6*
Fc1cccc(NC(=S)NCCc2ccccc2)c1	29.5	71.2*	1.0	2.8	-18.4	87.0*
CC(C)(C)C1CCC2(CC1)C(C#N)=C(SCC(=O)NC1CCCCC1)NC(=O)C2C#N (configuration not stated)	17.9	78.9*	-15.7	7.0	-6.3	88.0*
O=C(C=Cc1ccccc1O)c1ccccc1O	/	72.4*	/	/	/	89.5*
CC1=C(C(=O)Nc2cc(C(=O)NCCCOC(C)C)ccc2C)SCCO1	1.0	1.0	-4.5	-0.4	-4.3	/
Cc1ccc(-n2c(C)cc(C3=NNC(=NC4CC4)SC3)c2C)cc1C	8.8	79.1*	-17.1	-3.7	-35.6	83.2*
Cc1cc(Cl)ccc1OCC(=O)Nc1ccccc1NS(=O)(=O)c1cccs1	40.6*	51.8*	13.6	-13.2	-7.9	78.0*
CC(=O)Nc1ccc(S(=O)(=O)Nc2ccc3c(c2)OCCO3)cc1Cl	6.9	79.0*	17.0	-1.2	4.3	57.9*
CC(C)Cn1c(N)c(C(=O)COC(=O)Cc2cccs2)c(=O)n(C)c1=O	26.8	0.9	12.3	-12.1	6.5	/
COc1ccc(/C=C/C(=O)Oc2ccc(/C=N\NC(=O)c3ccc(F)cc3)cc2)cc1	7.2	-0.1	-4.0	4.0	-3.1	/

Compound activity as filed in PubChem BioAssay.
